Experimental data: ChEMBL document CHEMBL1144710, “epigenetic multiple ligands: mixed histone/protein methyltransferase, acetyltransferase, and class III deacetylase (sirtuin) inhibitors” (J Med Chem, 2008)
pIC50: −log10 of the molar value. Activity calls are given as the source filed them.

Legend:
[1] = molecular target: RmtA (Emericella nidulans, UniProt Q5VLE3); assay: Inhibition of Aspergillus nidulans RmtA
Procedure, shortened: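 Enzyme was GST-RmtA fusion expressed in E. coli BL21 and glutathione-affinity purified (500 ng), preincubated with compound for 15 min at room temperature. Then 20 µg chicken erythrocyte core histones and 0.55 µCi [3H]AdoMet were added, 30 min at 30 °C. Stopped with 25% TCA, filtered, counted by liquid scintillation.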

[2] = system: U-937; assay: Inhibition of histone H3K4 methylation in human U937 cells at 50 uM after 24 hrs; type: functional, cell-based
Procedure, shortened: (§1)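 U937 cells treated at 50 µM for 24 h. Histones extracted with Triton buffer, then 0.2 M HCl overnight at 4 °C. 3–10 µg run on 15% SDS-PAGE and immunoblotted with anti-monomethyl-H3K4, monomethyl-H4R3 or dimethyl-H3R17 (1:500, overnight 4 °C), ECL detection. Loading controls: total H4 (H3K4), Ponceau Red (Arg marks).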

[3] = system: U-937; assay: Inhibition of histone H4R3 methylation in human U937 cells at 50 uM after 24 hrs; type: functional, cell-based; procedure, shortened: as §1
[4] = system: U-937; assay: Inhibition of histone H3R17 methylation in human U937 cells at 50 uM after 24 hrs; type: functional, cell-based; procedure, shortened: as §1
[5] = molecular target: Protein arginine N-methyltransferase 1 (Homo sapiens) (UniProt Q99873); assay: Inhibition of human recombinant PRMT1 assessed as nuclear ribonucleoprotein Npl3p methylation at 100 uM
Sequence of Protein arginine N-methyltransferase 1 (Homo sapiens) (Q99873 whole entry, looked up): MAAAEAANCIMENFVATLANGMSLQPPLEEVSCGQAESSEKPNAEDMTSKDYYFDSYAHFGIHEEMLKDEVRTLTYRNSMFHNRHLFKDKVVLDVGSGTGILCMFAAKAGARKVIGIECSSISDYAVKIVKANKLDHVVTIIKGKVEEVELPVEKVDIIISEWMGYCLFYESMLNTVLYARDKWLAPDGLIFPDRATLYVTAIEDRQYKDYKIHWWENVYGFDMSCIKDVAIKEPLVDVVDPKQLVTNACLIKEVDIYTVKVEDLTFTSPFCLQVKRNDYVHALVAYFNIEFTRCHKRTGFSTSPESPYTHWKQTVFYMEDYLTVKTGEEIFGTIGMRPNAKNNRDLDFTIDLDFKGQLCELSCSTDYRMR
Procedure, shortened: (§2)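 Recombinant enzymes (0.2 µg) with substrate (0.5 µg: Npl3p for PRMT1, PABP1 for CARM1, histone H3 for SET7), 0.5 µM [3H]AdoMet and 100 µM compound in PBS pH 7.4 with 3.3% v/v DMSO, 90 min at 30 °C. Products separated by 10% SDS-PAGE, transferred to PVDF, detected by fluorography on film overnight.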

[6] = molecular target: T1, Histone-arginine methyltransferase CARM1 (Homo sapiens) (UniProt Q86X55); assay: Inhibition of human recombinant CARM1 assessed as poly(A) binding protein 1 methylation at 100 uM; procedure, shortened: as §2
T1 sequence (whole entry): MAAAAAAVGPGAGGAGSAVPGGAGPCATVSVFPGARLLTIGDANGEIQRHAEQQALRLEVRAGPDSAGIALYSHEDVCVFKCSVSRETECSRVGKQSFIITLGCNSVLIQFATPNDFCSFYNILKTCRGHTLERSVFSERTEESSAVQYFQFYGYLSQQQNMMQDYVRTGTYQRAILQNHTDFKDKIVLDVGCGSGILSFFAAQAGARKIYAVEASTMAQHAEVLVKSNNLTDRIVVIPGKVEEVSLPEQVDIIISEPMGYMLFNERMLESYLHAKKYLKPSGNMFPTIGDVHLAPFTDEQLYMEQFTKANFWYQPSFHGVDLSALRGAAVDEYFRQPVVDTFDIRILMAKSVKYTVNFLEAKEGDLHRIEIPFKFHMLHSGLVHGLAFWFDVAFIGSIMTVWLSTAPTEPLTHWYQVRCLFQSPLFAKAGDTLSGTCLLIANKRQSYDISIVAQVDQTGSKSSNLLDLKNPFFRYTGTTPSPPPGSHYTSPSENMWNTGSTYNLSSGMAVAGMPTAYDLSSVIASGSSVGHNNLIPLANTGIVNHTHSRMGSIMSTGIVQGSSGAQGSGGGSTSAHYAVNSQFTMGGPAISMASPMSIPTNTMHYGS

[7] = molecular target: T2, Histone-lysine N-methyltransferase SETD7 (Homo sapiens) (UniProt Q8WTS6); assay: Inhibition of human recombinant SET7 assessed as histone H3 protein methylation at 100 uM; procedure, shortened: as §2
T2 sequence (whole entry): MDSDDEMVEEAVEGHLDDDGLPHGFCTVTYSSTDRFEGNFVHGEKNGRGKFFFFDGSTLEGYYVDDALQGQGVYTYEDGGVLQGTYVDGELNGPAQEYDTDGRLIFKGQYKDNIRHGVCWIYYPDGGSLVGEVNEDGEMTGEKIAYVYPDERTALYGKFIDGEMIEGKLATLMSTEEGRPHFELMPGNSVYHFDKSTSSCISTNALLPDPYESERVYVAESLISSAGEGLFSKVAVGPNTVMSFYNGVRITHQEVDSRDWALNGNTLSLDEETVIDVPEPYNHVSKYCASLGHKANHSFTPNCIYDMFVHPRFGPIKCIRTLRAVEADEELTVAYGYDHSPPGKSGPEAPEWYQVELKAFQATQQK

Sequence of RmtA (Q5VLE3 whole entry, the tested form may be a part): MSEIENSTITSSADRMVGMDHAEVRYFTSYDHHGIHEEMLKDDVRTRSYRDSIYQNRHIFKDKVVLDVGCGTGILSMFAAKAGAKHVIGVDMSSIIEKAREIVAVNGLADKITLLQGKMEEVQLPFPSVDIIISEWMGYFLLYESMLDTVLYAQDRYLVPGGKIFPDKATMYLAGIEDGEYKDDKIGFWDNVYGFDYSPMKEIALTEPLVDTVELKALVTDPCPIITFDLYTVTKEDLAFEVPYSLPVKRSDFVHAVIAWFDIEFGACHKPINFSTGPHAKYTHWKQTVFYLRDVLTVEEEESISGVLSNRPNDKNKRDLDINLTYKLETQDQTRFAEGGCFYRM

| pIC50 [1] | Activity [5] | Activity [6] | Activity [7] | SMILES | Activity [2] | Activity [3] | Activity [4] |
| --- | --- | --- | --- | --- | --- | --- | --- |
| 3.60 |  |  |  | O=C(/C=C/c1ccc(O)c([N+](=O)[O-])c1)/C=C/c1ccc(O)c([N+](=O)[O-])c1 | Active | Active | Active |
| 3.81 |  |  |  | O=C(CCC(=O)Nc1cc(Br)c(O)c(Br)c1)Nc1cc(Br)c(O)c(Br)c1 |  | Active | Active |
| 3.91 |  |  |  | CN1C/C(=C\c2ccc(O)c(Br)c2)C(=O)/C(=C/c2cc(Br)c(O)c(Br)c2)C1 | Active | Active | Active |
| 3.88 | inactive | Active | inactive | O=C1/C(=C/c2ccc(O)c(Br)c2)COC/C1=C\c1ccc(O)c(Br)c1 | Active | Active | Active |
| 3.76 |  |  |  | O=C(CCCC(=O)Nc1cc(Br)c(O)c(Br)c1)Nc1cc(Br)c(O)c(Br)c1 |  | Active | Active |
| 3.96 | inactive | Active | inactive | O=C(/C=C/c1ccc(O)c(Br)c1)CC(=O)/C=C/c1ccc(O)c(Br)c1 |  | Active | Active |
| 3.91 | Active | Active | Active | O=C(Nc1ccc(NC(=O)c2cc(Br)c(O)c(Br)c2)cc1)c1cc(Br)c(O)c(Br)c1 |  | Active | Active |
| 4.26 |  |  |  | O=C(/C=C/c1ccc(O)c(C(=O)O)c1)/C=C/c1ccc(O)c(C(=O)O)c1 | Active | Active | Active |
| 3.21 |  |  |  | O=C(NCCCCNC(=O)c1cc(Br)c(O)c(Br)c1)c1cc(Br)c(O)c(Br)c1 |  | Active | Active |
| 3.68 |  |  |  | O=C1/C(=C/c2cc(Br)c(O)c(Br)c2)CN(Cc2ccccc2)C/C1=C\c1cc(Br)c(O)c(Br)c1 | Active | Active | Active |
| 3.69 |  |  |  | Cc1cc(/C=C/C(=O)/C=C/c2cc(C)c(O)c(C)c2)cc(C)c1O | Active | Active | Active |
| 3.67 | Active |  | inactive | O=C(/C=C/c1c(Br)cc(O)cc1Br)/C=C/c1c(Br)cc(O)cc1Br | Active | Active | Active |
| 3.72 |  |  |  | O=C(/C=C/c1ccc(O)c(Br)c1)c1ccccc1 | Active | Active | Active |
| 3.94 |  |  |  | O=C(/C=C/c1cc(Br)c(O)c(Br)c1)c1ccccc1 | Active | Active | Active |
| 4.12 |  |  |  | O=C(NCCCNC(=O)c1cc(Br)c(O)c(Br)c1)c1cc(Br)c(O)c(Br)c1 |  | Active | Active |
| 4.05 | inactive | Active | inactive | O=C1/C(=C/c2ccc(O)c(Br)c2)CCC/C1=C\c1ccc(O)c(Br)c1 | Active | Active | Active |
| 3.94 |  |  |  | O=C(/C=C/c1ccc(O)cc1Br)/C=C/c1ccc(O)cc1Br | Active | Active | Active |
| 3.99 |  |  |  | O=C(CC(=O)Nc1cc(Br)c(O)c(Br)c1)Nc1cc(Br)c(O)c(Br)c1 |  | Active | Active |
| 4.04 | inactive | Active | inactive | O=C1/C(=C/c2ccc(O)c(Br)c2)Cc2ccccc2/C1=C\c1ccc(O)c(Br)c1 | Active | Active | Active |
| 3.79 |  |  |  | CN1C/C(=C\c2ccc(O)c(Br)c2)C(=O)/C(=C/c2ccc(O)c(Br)c2)C1 | Active | Active | Active |
| 4.23 | inactive | Active | inactive | O=C(/C=C/c1ccc(O)c(Br)c1)c1cccc(C(=O)/C=C/c2ccc(O)c(Br)c2)c1 | Active | Active | Active |
| 3.77 |  |  |  | O=C(/C=C/c1ccc(O)c(F)c1)/C=C/c1ccc(O)c(F)c1 | Active | Active | Active |
| 4.08 |  |  |  | CN1C2CCC1/C(=C\c1cc(Br)c(O)c(Br)c1)C(=O)/C2=C/c1cc(Br)c(O)c(Br)c1 | Active | Active | Active |
| 4.33 | inactive | Active | inactive | O=C(/C=C/c1ccc(O)c(Br)c1)c1ccc(C(=O)/C=C/c2ccc(O)c(Br)c2)cc1 |  | Active | Active |
| 3.81 |  |  |  | CC(C)(C(=O)/C=C/c1cc(Br)c(O)c(Br)c1)C(=O)/C=C/c1cc(Br)c(O)c(Br)c1 |  | Active | Active |
| 4.05 |  |  |  | O=C(NCCNC(=O)c1cc(Br)c(O)c(Br)c1)c1cc(Br)c(O)c(Br)c1 |  | Active | Active |
| 4.43 |  |  |  | O=C1/C(=C/c2cc(Br)c(O)c(Br)c2)Cc2ccccc2/C1=C\c1cc(Br)c(O)c(Br)c1 | Active | Active | Active |
| 4.49 |  |  |  | O=C(Nc1cc(Br)c(O)c(Br)c1)C(=O)Nc1cc(Br)c(O)c(Br)c1 |  | Active | Active |
| 3.62 | Active |  | inactive | O=C(/C=C/c1c(O)cc(Br)cc1Br)/C=C/c1c(O)cc(Br)cc1Br | Active | Active | Active |
